Source: ChEMBL document CHEMBL1123566, “Synthesis and cardiac electrophysiological activity of 2- and 3-[(substituted phenyl)alkyl]quinuclidines. Structure-activity relationships” (1987)

Tests used:
Canis familiaris [1] = assay: Heart rate was determined by intraduodenal administration of two dosages of 10 mg/kg of compound in anesthetized dogs. Value was reported for experiment 1; assay type: functional, Canis lupus familiaris
Procedure, shortened: (§1)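 Anesthetized dogs; compound given intraduodenally, generally as two doses, the second a cumulative (high) dose. LV functional refractory period and conduction time measured 15, 30 and 45 min after dosing; heart rate and blood pressure measured during nonpacing intervals. Values are % change from control, given per individual animal. Active if FRP or CT prolonged by ≥12%.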

Canis familiaris [2] = assay: Heart rate was determined by intraduodenal administration of two dosages of 30 mg/kg of compound in anesthetized dogs. Value was reported for experiment 3; assay type: functional, Canis lupus familiaris; procedure, shortened: as §1
Canis familiaris [3] = assay: Mean arterial blood pressure was determined by intraduodenal administration of two dosages of 10 mg/kg of compound in anesthetized dogs. Value was reported for experiment 3; assay type: functional, Canis lupus familiaris
Canis familiaris [4] = assay: Conduction time was determined by intraduodenal administration of 10 mg/kg (low dose) of compound in anesthetized dogs. Value was reported for experiment 2; assay type: functional, Canis lupus familiaris; procedure, shortened: as §1
Canis familiaris [5] = species: Canis familiaris; assay: In vitro electrophysiological evaluation in canine cardiac Purkinje fibres reported as percent change Vmax at concentration range of 0.1-10 uM; Minimal (<10% decrease or increase in V max).; assay type: functional; conditions: Canis lupus familiaris; Purkinje fiber
Procedure, shortened: (§2)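 Canine cardiac Purkinje fibres, intracellular microelectrode recording, paced at a basic cycle length of 1 s. APD95 and Vmax read simultaneously. Compound: 10 mM stock in deionized water, diluted into Tyrode's solution, tested over the stated concentration range. Each fibre used once as its own control. Result is % change from control, given at 10 µM or as the maximum with its concentration. M = <10% decrease or an increase in Vmax.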

Canis familiaris [6] = species: Canis familiaris; assay: In vitro electrophysiological evaluation in canine cardiac Purkinje fibres reported as percent change Vmax at 10 uM at concentration range of 1-100 uM; Minimal (<10% decrease or increase in V max).; assay type: functional; conditions: Canis lupus familiaris, Purkinje fiber; procedure, shortened: as §2
Canis familiaris [7] = assay: Left ventricular refractory period was determined by intraduodenal administration of 10 mg/kg (low dose) of compound in anesthetized dogs. Value was reported for experiment 1; assay type: functional, Canis lupus familiaris, Cardiac ventricle
Procedure, shortened: (§3)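 Anesthetized dogs received two intraduodenal doses, the second cumulative (low dose/high dose). Left ventricular FRP and CT were measured 15, 30 and 45 min after dosing. Heart rate and mean blood pressure were taken during nonpacing intervals. Values are percent change from control. The vehicle was 5% dextrose in water/tragacanth. Activity was defined as ≥12% prolongation of FRP or CT.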

Canis familiaris [8] = assay: Heart rate was determined by intraduodenal administration of two dosages of 30 mg/kg of compound in anesthetized dogs. Value was reported for experiment 1; assay type: functional, Canis lupus familiaris; procedure, shortened: as §1
Canis familiaris [9] = species: Canis familiaris; assay: In vitro electrophysiological evaluation in canine cardiac Purkinje fibres reported as percent change Vmax at 10 uM at concentration range of 0.1-10 uM; Minimal (<10% decrease or increase in V max).; assay type: functional; conditions: Canis lupus familiaris, Purkinje fiber; procedure, shortened: as §2
Canis familiaris [10] = assay: Conduction time was determined by intraduodenal administration of 10 mg/kg (low dose) of compound in anesthetized dogs. Value was reported for experiment 1; assay type: functional, Canis lupus familiaris; procedure, shortened: as §1
Canis familiaris [11] = assay: Heart rate was determined by intraduodenal administration of two dosages of 10 mg/kg of compound in anesthetized dogs. Value was reported for experiment 3; assay type: functional, Canis lupus familiaris; procedure, shortened: as §1
Canis familiaris [12] = assay: Conduction time was determined by intraduodenal administration of 30 mg/kg (high dose) of compound in anesthetized dogs. Value was reported for experiment 3; assay type: functional, Canis lupus familiaris; procedure, shortened: as §1
Canis familiaris [13] = assay: Left ventricular refractory period was determined by intraduodenal administration of 30 mg/kg (high dose) of compound in anesthetized dogs. Value was reported for experiment 3; assay type: functional, Canis lupus familiaris, Cardiac ventricle; procedure, shortened: as §3
Canis familiaris [14] = assay: Conduction time was determined by intraduodenal administration of 30 mg/kg (high dose) of compound in anesthetized dogs. Value was reported for experiment 1; assay type: functional, Canis lupus familiaris; procedure, shortened: as §1
Canis familiaris [15] = species: Canis familiaris; assay: In vitro electrophysiological activity in canine cardiac occurred is 100 uM; assay type: functional, Canis lupus familiaris, Heart
Canis familiaris [16] = assay: Mean arterial blood pressure was determined by intraduodenal administration of two dosages of 10 mg/kg of compound in anesthetized dogs. Value was reported for experiment 1; assay type: functional, Canis lupus familiaris; procedure, shortened: as §3
Canis familiaris [17] = assay: Left ventricular refractory period was determined by intraduodenal administration of 30 mg/kg (high dose) of compound in anesthetized dogs. Value was reported for experiment 2; assay type: functional, Canis lupus familiaris, Cardiac ventricle; procedure, shortened: as §3
Canis familiaris [18] = assay: Left ventricular refractory period was determined by intraduodenal administration of 10 mg/kg (low dose) of compound in anesthetized dogs. Value was reported for experiment 3; assay type: functional, Canis lupus familiaris, Cardiac ventricle; procedure, shortened: as §3
Canis familiaris [19] = species: Canis familiaris; assay: In vitro electrophysiological evaluation in canine cardiac Purkinje fibres reported as percent change Vmax at 10 uM at concentration range of 1-100 uM.; assay type: functional; conditions: Canis lupus familiaris, Purkinje fiber; procedure, shortened: as §2
Canis familiaris [20] = assay: Conduction time was determined by intraduodenal administration of 10 mg/kg (low dose) of compound in anesthetized dogs. Value was reported for experiment 3; assay type: functional, Canis lupus familiaris; procedure, shortened: as §1
Canis familiaris [21] = assay: Heart rate was determined by intraduodenal administration of two dosages of 10 mg/kg of compound in anesthetized dogs. Value was reported for experiment 2; assay type: functional, Canis lupus familiaris; procedure, shortened: as §1
Canis familiaris [22] = species: Canis familiaris; assay: In vitro electrophysiological evaluation in canine cardiac ventricular muscle reported as % change for conduction time(CT) at 10 uM at 0.1-10 uM concentration range; Minimal (<10% decrease or increase in CT).; assay type: functional, Canis lupus familiaris, Muscle tissue
Canis familiaris [23] = assay: Mean arterial blood pressure was determined by intraduodenal administration of two dosages of 30 mg/kg of compound in anesthetized dogs. Value was reported for experiment 3; assay type: functional, Canis lupus familiaris
Canis familiaris [24] = assay: Left ventricular refractory period was determined by intraduodenal administration of 30 mg/kg (high dose) of compound in anesthetized dogs. Value was reported for experiment 1; assay type: functional, Canis lupus familiaris, Cardiac ventricle; procedure, shortened: as §3
Canis familiaris [25] = assay: Mean arterial blood pressure was determined by intraduodenal administration of two dosages of 30 mg/kg of compound in anesthetized dogs. Value was reported for experiment 1; assay type: functional, Canis lupus familiaris; procedure, shortened: as §3
Canis familiaris [26] = assay: Mean arterial blood pressure was determined by intraduodenal administration of two dosages of 30 mg/kg of compound in anesthetized dogs. Value was reported for experiment 2; assay type: functional, Canis lupus familiaris; procedure, shortened: as §3
Canis familiaris [27] = species: Canis familiaris; assay: In vitro electrophysiological evaluation in canine cardiac Purkinje fibres reported as percent change Vmax at concentration range of 1-100 uM; conduction block; assay type: functional; conditions: Canis lupus familiaris; Purkinje fiber; procedure, shortened: as §2
Canis familiaris [28] = species: Canis familiaris; assay: In vitro electrophysiological evaluation in canine cardiac Purkinje fibres reported as % change for action potential duration at a concentration of 10 uM; assay type: functional, Canis lupus familiaris, Purkinje fiber; procedure, shortened: as §2
Canis familiaris [29] = assay: Conduction time was determined by intraduodenal administration of 30 mg/kg (high dose) of compound in anesthetized dogs. Value was reported for experiment 2; assay type: functional, Canis lupus familiaris; procedure, shortened: as §1
Canis familiaris [30] = species: Canis familiaris; assay: In vitro electrophysiological activity in canine cardiac occurred is 10 uM; assay type: functional, Canis lupus familiaris, Heart
Canis familiaris [31] = assay: Heart rate was determined by intraduodenal administration of two dosages of 30 mg/kg of compound in anesthetized dogs. Value was reported for experiment 2; assay type: functional, Canis lupus familiaris; procedure, shortened: as §1
Canis familiaris [32] = assay: Mean arterial blood pressure was determined by intraduodenal administration of two dosages of 10 mg/kg of compound in anesthetized dogs. Value was reported for experiment 2; assay type: functional, Canis lupus familiaris; procedure, shortened: as §3
Canis familiaris [33] = species: Canis familiaris; assay: In vitro electrophysiological evaluation in canine cardiac ventricular muscle reported as % change for the functional refractory period (FRP) at 10 uM at concentration range of 0.1-10 uM; set-up: species or system Canis lupus familiaris, Muscle tissue
Procedure, shortened: (§4)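 Canine right ventricle and papillary muscle strips in oxygenated Tyrode's solution, fitted with stimulating and recording electrodes. The extra-stimulus conduction-interval method was adapted for in vitro use. FRP and CT were read from a conduction-interval curve before and after various compound concentrations, and expressed as percent change from control. Compounds were taken from 10 mM deionized-water stock into Tyrode's. Each strip was used once as its own control.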

Canis familiaris [34] = species: Canis familiaris; assay: In vitro electrophysiological evaluation in canine cardiac ventricular muscle reported as maximum % change for conduction time(CT) at 0.1-10 uM concentration range; Minimal (<10% decrease or increase in CT).; assay type: functional, Canis lupus familiaris, Muscle tissue; procedure, shortened: as §4
Canis familiaris [35] = assay: Left ventricular refractory period was determined by intraduodenal administration of 10 mg/kg (low dose) of compound in anesthetized dogs. Value was reported for experiment 2; assay type: functional, Canis lupus familiaris, Cardiac ventricle; procedure, shortened: as §3
Canis familiaris [36] = species: Canis familiaris; assay: In vitro electrophysiological evaluation in canine cardiac ventricular muscle reported as maximum % change for functional refractory period (FRP) at 0.1-10 uM concentration range; concentration at which it occurred is 10 uM; set-up: species or system Canis lupus familiaris, Muscle tissue; procedure, shortened: as §4

SMILES: CC(=O)C(CC1C(=O)C2CCN1CC2)C(=O)c1ccc(Cl)cc1.Cl (stereo unspecified)
- HR (Canis familiaris [1]): 1%
- HR (Canis familiaris [2]): -22%
- Mean blood pressure (Canis familiaris [3]): 7%
- CT (Canis familiaris [4]): 0%
- Vmax (Canis familiaris [5]): < 10%
- Vmax (Canis familiaris [6]): < 10%
- LV FRP (Canis familiaris [7]): 4%
- HR (Canis familiaris [8]): 2%
- Vmax (Canis familiaris [9]): < 10%
- CT (Canis familiaris [10]): 3%
- HR (Canis familiaris [11]): -15%
- CT (Canis familiaris [12]): 13%
- LV FRP (Canis familiaris [13]): 15%
- CT (Canis familiaris [14]): 9%
- APD95 (Canis familiaris [15]): -16%
- Mean blood pressure (Canis familiaris [16]): -5%
- LV FRP (Canis familiaris [17]): 18%
- LV FRP (Canis familiaris [18]): 11%
- Vmax (Canis familiaris [19]): -10%
- CT (Canis familiaris [20]): 8%
- HR (Canis familiaris [21]): -14%
- CT (Canis familiaris [22]): <10%
- Mean blood pressure (Canis familiaris [23]): 7%
- LV FRP (Canis familiaris [24]): 1%
- Mean blood pressure (Canis familiaris [25]): -6%
- Mean blood pressure (Canis familiaris [26]): -16%
- Vmax (Canis familiaris [27]): 100%
- APD95 (Canis familiaris [28]): 23%
- CT (Canis familiaris [29]): 7%
- APD95 (Canis familiaris [30]): 23%
- HR (Canis familiaris [31]): -28%
- Mean blood pressure (Canis familiaris [32]): -4%
- FRP (Canis familiaris [33]): 24%
- CT (Canis familiaris [34]): <10%
- LV FRP (Canis familiaris [35]): 11%
- FRP (Canis familiaris [36]): 24%
